In ChEMBL document CHEMBL1125321, “Synthesis and biological activity of 13-epi-avermectins: potent anthelmintic agents with an increased margin of safety” (J Med Chem, 1992) one finds IC100, Activity and LD50 data, which are given here for seven compounds.

One data set has as its system Artemia salina. Put plainly: Compound is evaluated in vitro for brine shrimp (Artemia salina) activity. Format: functional.
The test system of data set [1] is Oesophagostomum columbianum. Put plainly: Compound is evaluated in vivo for anthelmintic activity against Oesophagostomum columbianum (Oe. c) parasite in sheep; activity at 0.1 mg/kg. Format: functional. In a few lines: (§1)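 Sheep with patent infections randomly assigned; one sheep per compound, two vehicle-only controls. Single oral dose 0.1 mg/kg. Necropsy 7 days post-dose, residual worm burdens counted. Efficacy as % reduction from control, scored 0 = <50%, 1 = 51-75%, 2 = 76-95%, 3 = >95%.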

The test system of a further data set is Trichostrongylus axei. Description: Compound is evaluated in vivo for anthelmintic activity against Trichostrongylus axei (T.a) parasite in sheep; activity at 0.1 mg/kg. It counts as functional. In a few lines: as §1
A further data set concerns Haemonchus contortus. Description: Compound is evaluated in vivo for anthelmintic activity against Haemonchus contortus (H.c) parasite in sheep; activity at 0.1 mg/kg. It counts as functional. In a few lines:
as §1

Data set [2] concerns Cooperia. Description: Compound is evaluated in vivo for anthelmintic activity against Cooperia species (C. species) parasite in sheep; activity at 0.1 mg/kg. It counts as functional. In a few lines: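 Sheep with patent nematode infections, randomly assigned to treatment or control; one sheep per compound, two vehicle-only controls. Single oral dose of 0.1 mg/kg. Necropsy 7 days after dosing to count residual worm burdens. Efficacy is % reduction from control, scored 0 = <50%, 1 = 51–75%, 2 = 76–95%, 3 = >95%.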

The test system of data set [3] is Teladorsagia circumcincta. Description: Compound is evaluated in vivo for anthelmintic activity against Ostertagia circumcincta (Os. c) parasite in sheep; activity at 0.1 mg/kg. It counts as functional. In a few lines: as §1
For data set [4], the system named is Trichostrongylus colubriformis. Description: Compound is evaluated in vivo for anthelmintic activity against Trichostrongylus colubriformis (T.c) parasite in sheep; activity at 0.1 mg/kg. Format: functional. In a few lines:
as §1

Data set [5] in a line: Compound is evaluated for acute toxicity in mice. Format: organism-based. Particulars: mouse, in vivo. In a few lines:
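Male CD-1 mice, groups of five per dose randomly allocated; several doses given orally in vehicle by calibrated syringe with blunt-tipped needle. Deaths counted 7 days after dosing; estimated LD50 derived by the method of dose-pair responses.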

Data set [6] relates to Cooperia. Put plainly: Compound is evaluated in vivo for anthelmintic activity against Cooperia species (C. species) parasite in sheep; activity at 0.1 mg/kg; value ranges from 76-95%. Format: functional. In a few lines:
as §1

In the case of `CC[C@H](C)[C@H]1O[C@@]2(C[C@@H]3C[C@@H](C/C=C(\C)[C@H](O[C@@H]4C[C@H](OC)C(O[C@H]5C[C@H](OC)[C@@H](O)[C@H](C)O5)[C@H](C)O4)[C@@H](C)/C=C/C=C4\CO[C@@H]5[C@H](O)C(C)=C[C@@H](C(=O)O3)[C@]45O)O2)C[C@H](O)[C@@H]1C` (some centres undefined), the IC100 in the data set with Artemia salina is 20850 ng/mL.

The compound `CC[C@H](C)[C@H]1O[C@]2(C=C[C@@H]1C)C[C@@H]1C[C@@H](C/C=C(\C)[C@H](O[C@@H]3C[C@H](OC)C(O[C@H]4C[C@H](OC)[C@@H](O)[C@H](C)O4)[C@H](C)O3)[C@@H](C)/C=C/C=C3\CO[C@@H]4[C@H](O)C(C)=C[C@@H](C(=O)O1)[C@]34O)O2` (some centres undefined) registered an IC100 with Artemia salina of 10415 ng/mL.

In the data set with Artemia salina, `CC[C@H](C)[C@H]1O[C@@]2(C[C@@H]3C[C@@H](C/C=C(\C)[C@H](O[C@H]4C[C@H](OC)C(O[C@H]5C[C@H](OC)[C@@H](O)[C@H](C)O5)[C@H](C)O4)[C@@H](C)/C=C/C=C4\CO[C@@H]5[C@H](O)C(C)=C[C@@H](C(=O)O3)[C@]45O)O2)C[C@H](O)[C@@H]1C` (some centres undefined) yielded an IC100 of 650 ng/mL. The Activity (in [1]; in the data set on Trichostrongylus axei; in the data set with Haemonchus contortus; in the data set on Cooperia [2]; in data set [3]; in [4]) was over 95% each time. Further, the LD50 – broadly, the dose expected to kill half of the subjects tested – in data set [5] is 540 mg/kg.

On to `CC[C@H](C)[C@H]1O[C@]2(C=C[C@@H]1C)C[C@@H]1C[C@@H](C/C=C(\C)[C@H](O[C@H]3C[C@H](OC)C(O[C@H]4C[C@H](OC)[C@@H](O)[C@H](C)O4)[C@H](C)O3)[C@@H](C)/C=C/C=C3\CO[C@@H]4[C@H](O)C(C)=C[C@@H](C(=O)O1)[C@]34O)O2` (some centres undefined), for which the IC100 in the data set on Artemia salina stood at 870 ng/mL. In addition, the Activity in data set [1] is on record as over 95%; in the data set on Trichostrongylus axei, over 95%; in the data set with Haemonchus contortus it was over 95%; with Cooperia [6] it was 76%; in data set [3] it was over 95%; in [4], over 95%. Besides, the LD50 in [5] amounted to 160 mg/kg.

For the compound `CC[C@H](C)[C@H]1O[C@]2(C=C[C@@H]1C)C[C@@H]1C[C@@H](C/C=C(\C)[C@@H](O[C@H]3C[C@H](OC)[C@@H](O[C@H]4C[C@H](OC)[C@@H](O)[C@H](C)O4)[C@H](C)O3)[C@@H](C)/C=C/C=C3\CO[C@@H]4[C@H](O)C(C)=C[C@@H](C(=O)O1)[C@]34O)O2` [ABAMECTIN COMPONENT B1A], the IC100 with Artemia salina was 356 ng/mL. For the same compound, the LD50 in [5] came out at 19 mg/kg.

Turning to `CCC(C)C1O[C@]2(C=C[C@@H]1C)C[C@@H]1CC(C/C=C(\C)[C@@H](OC3C[C@H](OC)[C@@H](OC4C[C@H](OC)[C@@H](O)[C@H](C)O4)[C@H](C)O3)[C@@H](C)/C=C/C=C3\COC4[C@H](O)C(C)=CC(C(=O)O1)[C@]34O)O2` (some centres undefined) [AVERMECTIN B1A], the Activity (in data set [1]; with Trichostrongylus axei; in the data set on Haemonchus contortus; in the data set with Cooperia [2]; in data set [3]; in [4]) was over 95% each time.

As for `COC1CC(OC2C(C)OC(O[C@@H]3/C(C)=C/C[C@@H]4C[C@@H](C[C@]5(CC(O)[C@H](C)[C@@H](C(C)C)O5)O4)OC(=O)[C@@H]4C=C(C)[C@@H](O)[C@H]5OC/C(=C\C=C\[C@@H]3C)[C@]54O)CC2OC)OC(C)C1O` (some centres undefined) [AVERMECTIN B2], in the data set on Artemia salina, the IC100 amounted to 220 ng/mL. For the same compound, the Activity (in [1]; in the data set on Trichostrongylus axei; in the data set with Haemonchus contortus; in the data set with Cooperia [2]; in data set [3]; in data set [4]) was over 95% each time. Moreover, in [5], the LD50 was 50 mg/kg.
